According to ChEMBL document CHEMBL1144710, “epigenetic multiple ligands: mixed histone/protein methyltransferase, acetyltransferase, and class III deacetylase (sirtuin) inhibitors” (J Med Chem, 2008):
pIC50: −log10 of the molar value. Active and inactive are the calls of the source. Unless noted, no cut-off for these calls is given here.

Legend:
[1] = test system: U-937; assay: Inhibition of histone H3R17 methylation in human U937 cells at 50 uM after 24 hrs; format: functional, cell-based
In short: (§1)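 U937 cells treated at 50 µM for 24 h. Histones extracted with Triton buffer, then 0.2 M HCl overnight at 4 °C. 3–10 µg run on 15% SDS-PAGE and immunoblotted with anti-monomethyl-H3K4, monomethyl-H4R3 or dimethyl-H3R17 (1:500, overnight 4 °C), ECL detection. Loading controls: total H4 (H3K4), Ponceau Red (Arg marks).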

[2] = target: T1, Histone-arginine methyltransferase CARM1 (Homo sapiens) (UniProt Q86X55); assay: Inhibition of human recombinant CARM1 assessed as poly(A) binding protein 1 methylation at 100 uM
T1 sequence (whole entry): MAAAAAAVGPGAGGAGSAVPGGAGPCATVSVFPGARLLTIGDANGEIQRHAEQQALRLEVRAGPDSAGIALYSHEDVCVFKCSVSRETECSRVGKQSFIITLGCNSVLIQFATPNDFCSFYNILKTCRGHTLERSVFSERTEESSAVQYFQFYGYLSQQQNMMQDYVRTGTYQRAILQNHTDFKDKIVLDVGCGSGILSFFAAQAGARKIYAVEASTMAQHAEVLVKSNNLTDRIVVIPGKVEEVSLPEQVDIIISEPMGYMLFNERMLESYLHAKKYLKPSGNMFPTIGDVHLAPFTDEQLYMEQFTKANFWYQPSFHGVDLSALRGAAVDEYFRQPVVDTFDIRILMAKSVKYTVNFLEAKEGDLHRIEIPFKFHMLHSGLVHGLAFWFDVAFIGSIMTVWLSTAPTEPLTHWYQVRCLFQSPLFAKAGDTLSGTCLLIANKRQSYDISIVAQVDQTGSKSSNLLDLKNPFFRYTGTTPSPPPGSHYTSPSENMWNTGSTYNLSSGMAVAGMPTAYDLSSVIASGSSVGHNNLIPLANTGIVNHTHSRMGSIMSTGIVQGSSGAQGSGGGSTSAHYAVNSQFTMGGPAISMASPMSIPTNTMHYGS
In short: (§2)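 Recombinant enzymes (0.2 µg) with substrate (0.5 µg: Npl3p for PRMT1, PABP1 for CARM1, histone H3 for SET7), 0.5 µM [3H]AdoMet and 100 µM compound in PBS pH 7.4 with 3.3% v/v DMSO, 90 min at 30 °C. Products separated by 10% SDS-PAGE, transferred to PVDF, detected by fluorography on film overnight.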

[3] = target: Protein arginine N-methyltransferase 1 (Homo sapiens) (UniProt Q99873); assay: Inhibition of human recombinant PRMT1 assessed as histone H4 methylation at 50 uM
Chain of Protein arginine N-methyltransferase 1 (Homo sapiens) (Q99873 whole entry, looked up): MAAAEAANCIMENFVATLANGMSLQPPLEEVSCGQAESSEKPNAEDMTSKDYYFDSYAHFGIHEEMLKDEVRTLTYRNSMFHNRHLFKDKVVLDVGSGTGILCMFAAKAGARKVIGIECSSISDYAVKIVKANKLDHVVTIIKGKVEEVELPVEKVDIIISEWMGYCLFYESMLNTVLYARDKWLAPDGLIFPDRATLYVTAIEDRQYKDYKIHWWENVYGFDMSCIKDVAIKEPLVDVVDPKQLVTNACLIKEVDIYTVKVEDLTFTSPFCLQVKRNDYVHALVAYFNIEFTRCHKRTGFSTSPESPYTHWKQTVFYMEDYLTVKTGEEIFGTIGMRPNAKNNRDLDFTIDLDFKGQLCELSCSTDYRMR

[4] = target: T2, Histone-lysine N-methyltransferase SETD7 (Homo sapiens) (UniProt Q8WTS6); assay: Inhibition of human recombinant SET7 assessed as histone H3 protein methylation at 100 uM; in short: as §2
T2 sequence (whole entry): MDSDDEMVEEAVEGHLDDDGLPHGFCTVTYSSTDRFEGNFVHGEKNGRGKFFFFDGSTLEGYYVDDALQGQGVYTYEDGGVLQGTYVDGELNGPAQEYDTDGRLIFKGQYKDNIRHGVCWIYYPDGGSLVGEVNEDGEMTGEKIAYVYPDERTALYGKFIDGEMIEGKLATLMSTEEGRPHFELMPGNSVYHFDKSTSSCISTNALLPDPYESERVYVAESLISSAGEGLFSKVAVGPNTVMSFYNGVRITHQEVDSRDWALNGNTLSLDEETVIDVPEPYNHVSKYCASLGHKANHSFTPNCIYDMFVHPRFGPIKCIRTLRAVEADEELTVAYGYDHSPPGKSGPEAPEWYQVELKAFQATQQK

[5] = target: T3, NAD-dependent protein deacetylase sirtuin-2 (Homo sapiens) (UniProt Q8IXJ6); assay: Inhibition of human SIRT2 at 25 uM
T3 sequence (whole entry): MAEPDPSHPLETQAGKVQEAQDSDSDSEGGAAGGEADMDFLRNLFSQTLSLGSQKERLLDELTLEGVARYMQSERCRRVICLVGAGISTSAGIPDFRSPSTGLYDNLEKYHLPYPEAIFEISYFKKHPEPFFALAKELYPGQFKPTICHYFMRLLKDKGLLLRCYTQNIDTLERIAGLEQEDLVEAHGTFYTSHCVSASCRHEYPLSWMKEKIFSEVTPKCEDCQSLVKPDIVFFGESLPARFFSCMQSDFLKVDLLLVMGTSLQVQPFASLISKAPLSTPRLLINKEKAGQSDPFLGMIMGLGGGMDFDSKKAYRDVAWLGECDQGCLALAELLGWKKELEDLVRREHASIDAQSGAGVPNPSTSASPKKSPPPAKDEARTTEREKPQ
In short: (§3)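 Fluorescent two-stage assay. SIRT1 (1 U/well) or SIRT2 (5 U/well) with Fluor de Lys-SIRT1/2 substrate, NAD+ and compound at 25 µM, 37 °C for 2 h. Developer II containing nicotinamide then stopped the reaction and generated signal, read at ex 360/em 460 nm.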

[6] = test system: U-937; assay: Cell cycle arrest in human U937 cells assessed as accumulation at S phase at 25 uM after 30 hrs; format: functional, cell-based
In short: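 U937 cells in RPMI with 10% fetal calf serum, HEPES and glutamine, kept at 200000 cells/mL; treated at 25 µM for 30 h, then the distribution across cell cycle phases was analysed.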

[7] = test system: U-937; assay: Inhibition of histone H3K4 methylation in human U937 cells at 50 uM after 24 hrs; format: functional, cell-based; in short: as §1
[8] = test system: U-937; assay: Induction of apoptosis in human U937 cells at 25 uM after 30 hrs; format: functional
In short: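 Apoptosis read as caspase 3 activation by FACS, in U937 cells (RPMI, 10% fetal calf serum, 200000 cells/mL) exposed to 25 µM for 30 h.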

[9] = test system: U-937; assay: Inhibition of human p300/CBP in U937 cells at 50 uM assessed as histone H3 acetylation; format: cell-based
In short: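 Source was U937 nuclear extract (10 µg per assay) as p300/CBP HAT, with histone H3 substrate and compound at 50 µM or DMSO control for 90 min. Acetyl-H3 detected by indirect ELISA, quantified against acetylated H3 peptide standard curves, […].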

[10] = target: Protein arginine N-methyltransferase 1 (Homo sapiens) (UniProt Q99873); assay: Inhibition of human recombinant PRMT1 assessed as nuclear ribonucleoprotein Npl3p methylation at 100 uM; in short: as §2
[11] = target: RmtA (Emericella nidulans, UniProt Q5VLE3); assay: Inhibition of Aspergillus nidulans RmtA
Chain of RmtA (Q5VLE3 whole entry, the tested form may be a part): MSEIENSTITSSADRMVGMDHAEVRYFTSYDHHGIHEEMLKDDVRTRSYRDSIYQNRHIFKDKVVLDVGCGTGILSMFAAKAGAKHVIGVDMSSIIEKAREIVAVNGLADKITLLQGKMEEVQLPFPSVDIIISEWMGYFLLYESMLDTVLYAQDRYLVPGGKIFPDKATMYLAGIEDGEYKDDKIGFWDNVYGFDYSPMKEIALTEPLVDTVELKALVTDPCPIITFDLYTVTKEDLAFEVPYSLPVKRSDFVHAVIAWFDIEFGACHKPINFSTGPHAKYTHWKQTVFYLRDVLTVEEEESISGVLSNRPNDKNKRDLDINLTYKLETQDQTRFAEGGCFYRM
In short: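 Enzyme was GST-RmtA fusion expressed in E. coli BL21 and glutathione-affinity purified (500 ng), preincubated with compound for 15 min at room temperature. Then 20 µg chicken erythrocyte core histones and 0.55 µCi [3H]AdoMet were added, 30 min at 30 °C. Stopped with 25% TCA, filtered, counted by liquid scintillation.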

[12] = test system: U-937; assay: Induction of granulocytic differentiation in human U937 cells assessed as CD11c expression at 5 uM after 30 hrs; format: functional
In short: (§4)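 U937 cells treated for 30 h, then stained with PE-conjugated CD11c (PE mouse IgG1 as control) for 30 min at 4 °C in the dark and resuspended in PBS with PI (0.25 µg/mL). Read-out is percent CD11c-positive/PI-negative cells, with dead PI-positive cells excluded. Coloured compounds limited the top dose to 5 µM or lower.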

[13] = target: T4, NAD-dependent protein deacetylase sirtuin-1 (Homo sapiens) (UniProt Q96EB6); assay: Inhibition of human SIRT1 at 25 uM; in short: as §3
T4 sequence (whole entry): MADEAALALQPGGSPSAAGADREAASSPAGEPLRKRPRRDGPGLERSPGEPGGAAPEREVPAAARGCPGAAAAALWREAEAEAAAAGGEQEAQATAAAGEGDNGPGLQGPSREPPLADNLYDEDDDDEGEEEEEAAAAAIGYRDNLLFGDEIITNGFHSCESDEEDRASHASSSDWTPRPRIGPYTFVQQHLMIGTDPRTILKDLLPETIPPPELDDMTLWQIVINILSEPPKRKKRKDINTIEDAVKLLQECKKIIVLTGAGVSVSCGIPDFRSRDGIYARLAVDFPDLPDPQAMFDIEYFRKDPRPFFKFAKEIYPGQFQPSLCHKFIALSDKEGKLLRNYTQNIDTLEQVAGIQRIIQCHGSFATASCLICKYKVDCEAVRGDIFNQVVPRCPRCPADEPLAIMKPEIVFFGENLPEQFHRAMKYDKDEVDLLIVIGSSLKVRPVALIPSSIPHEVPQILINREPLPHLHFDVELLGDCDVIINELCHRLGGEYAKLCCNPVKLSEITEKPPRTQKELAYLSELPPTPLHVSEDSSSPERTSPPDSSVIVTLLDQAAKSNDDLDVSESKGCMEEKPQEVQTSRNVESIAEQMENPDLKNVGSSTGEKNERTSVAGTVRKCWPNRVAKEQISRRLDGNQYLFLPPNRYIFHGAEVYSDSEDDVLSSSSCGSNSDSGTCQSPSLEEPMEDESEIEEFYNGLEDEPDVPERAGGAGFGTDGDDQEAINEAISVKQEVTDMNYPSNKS

[14] = test system: U-937; assay: Inhibition of histone H4R3 methylation in human U937 cells at 50 uM after 24 hrs; format: functional, cell-based; in short: as §1
[15] = test system: U-937; assay: Induction of granulocytic differentiation in human U937 cells assessed as CD11c expression at 1 uM after 30 hrs; format: functional; details: 5 uM, in the assay text read “at 5 uM” for “at 1 uM”; in short: as §4

| SMILES | Activity [1] | Activity [2] | inhibition [3] [%] | Activity [4] | inhibition [5] [%] | Activity [6] | Activity [7] | Activity [8] [%] | inhibition [9] [%] | Activity [10] | pIC50 [11] | Activity [12] [%] | inhibition [13] [%] | Activity [14] | Activity [3] | Activity [5] | Activity [9] | Activity [13] | Activity [15] |
| --- | --- | --- | --- | --- | --- | --- | --- | --- | --- | --- | --- | --- | --- | --- | --- | --- | --- | --- | --- |
| O=C1/C(=C/c2cc(Br)c(O)c(Br)c2)CCC/C1=C\c1cc(Br)c(O)c(Br)c1 | Active | Active | 44 | Active | 56 | Active | Active | 2 | 96 | Active | 4.85 | 70.9 | 50 | Active | – | – | – | – | – |
| O=C(/C=C/c1ccc(O)c(Br)c1)/C=C/c1ccc(O)c(Br)c1 | inactive | Active | – | – | – | – | inactive | – | – | Active | 3.79 | – | – | inactive | inactive | inactive | inactive | inactive | – |
| O=C(/C=C/c1cc(Br)c(O)c(Br)c1)c1ccc(C(=O)/C=C/c2cc(Br)c(O)c(Br)c2)cc1 | Active | Active | 31 | Active | 56 | – | – | – | 0 | Active | 4.43 | – | 45 | Active | – | – | – | – | inactive |
| O=C(/C=C/c1ccc(O)c(Br)c1)/C=C/c1cc(Br)c(O)c(Br)c1 | Active | Active | 17 | Active | 65 | Active | inactive | 1 | 62 | Active | 4.40 | 68.1 | 60 | Active | – | – | – | – | – |
| O=C(/C=C/c1cc(Br)c(O)c(Br)c1)CC(=O)/C=C/c1cc(Br)c(O)c(Br)c1 | Active | Active | 70 | Active | 61 | Active | – | 10.5 | 58 | Active | 4.32 | 33 | 52 | Active | – | – | – | – | – |
| CC(NC(=O)c1ccccc1/N=C/c1c(O)ccc2ccccc12)c1ccccc1 (stereo unspecified) [SIRTINOL] | – | – | – | – | – | – | – | 7.5 | – | – | – | 7.5 | – | – | – | – | – | – | – |
| O=C(Nc1cccc(NC(=O)c2cc(Br)c(O)c(Br)c2)c1)c1cc(Br)c(O)c(Br)c1 | Active | Active | 86 | Active | 0 | – | – | – | 83 | Active | 4.21 | – | 2 | Active | – | – | – | – | inactive |
| O=C(Nc1cc(Br)c(O)c(Br)c1)c1cccc(C(=O)Nc2cc(Br)c(O)c(Br)c2)c1 | Active | Active | 38 | Active | 9 | – | – | – | 81 | Active | 4.86 | – | 13 | Active | – | – | – | – | inactive |
| O=C(/C=C/c1ccc(O)c(Br)c1)c1cc(Br)c(O)c(Br)c1 | Active | inactive | 36 | – | 38 | – | Active | – | 0 | inactive | 4.40 | – | 35 | Active | – | – | – | – | – |
| O=C(/C=C/c1cc(Br)c(O)c(Br)c1)c1cc(Br)c(O)c(Br)c1 | Active | inactive | 61 | – | 37 | – | Active | – | 16 | inactive | 4.54 | – | 35 | Active | – | – | – | – | – |
